Screening results deposited in PubChem by several laboratories.
The full list was thinned out, with hits kept by preference.
HSF1 inhib – HSF1 inhibition; AID 2098; actives 0.77% (n = 300,000); activity change, negative = inhibition, % at 7.5 µM (by protocol); NIH3T3-HGL HSE-luciferase, MG132-induced, luminescence 8 h; stronger effect = lower value;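 active = more than half of replicate wells show activity change below -50%, luminescence cut by over half; inconclusive = some wells, but at most half, below -50%; inactive = no replicate well below -50%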;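 note: luciferase reports HSF-1 transcriptional activity via heat shock element; 0% = median of DMSO wells and -100% = zero luminescence signal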
L major viab – Leishmania major promastigote growth inhibition. Leishmania major promastigotes, resazurin fluorescence viability. inhibition, % at 10 µM. actives 9% (n = 200,000); in the data active = inhibition above about 50%;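 note: promastigotes grown with compound for 44 hours at 28 °C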
T cruzi inh – T. cruzi replication inhibition | inhibition, % (test concentration not listed) | actives 1.4% (n = 300,000) | T. cruzi beta-gal in NIH3T3, luminescence, 90 h;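 active = mean inhibition across valid replicates above about 55%, limit read from the data; inconclusive = mean below that limit but half or more replicates reach it; inactive = mean below it, under half of replicates reach it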;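 note: signal also drops with host cell toxicity which is not excluded here; 0% = plate median of DMSO wells and 100% = zero luminescence signal; higher percent means less beta-gal luminescence so fewer parasites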
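Material: NIH/3T3 host cells with β-galactosidase reporter T. cruzi; Input: 5,000 host fibroblasts per well; Medium: DMEM, 2% fetal bovine serum; Compound: 50 nL DMSO compound solution per well; Schedule: 3 h host attachment, then at least 90 h co-culture; Detection: luminescent β-galactosidase signal after 60 min lysis.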
HSF-1 act – increases HSF-1 driven luciferase reporter signal | activation, % at 9 µM | NIH3T3-HGL HSF-1 luciferase reporter, MG132, 8 h; 100% = twice DMSO control signal | actives 1.7% (n = 300,000) | AID 504408;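 active = mean replicate activation of at least 50% with a set share of replicates each reaching 50%; inconclusive = only one of those two conditions met; inactive = mean below 50% and too few replicates reaching it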;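 note: 0% = median of the neutral control wells and 100% = twice that signal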
Hsp70 act – Hsp70 transcriptional activation, primary screen; AID 1203; HeLa Hsp70 promoter luciferase reporter, luminescence; scaled: vehicle 0, proteasome-inhibitor control 100%; actives 0.04% (n = 200,000); activation, % at 10 µM;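 active = activation above the mean across all tested compounds plus 3 SD, cutoff set per campaign, cut at about 5.5% in these data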;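 note: 100% = MG132 at 30 µM as the positive control and 0% = DMSO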
The depositor's hits bear a star; u = inconclusive; x = no result shown.

SMILES	HSF1 inhib	L major viab	T cruzi inh	HSF-1 act	Hsp70 act
COc1ccc(CC2(C)OC(c3ccc(Cl)cc3)=NN2C(C)=O)cc1 (stereo not given)	x	54*	-11	x	0
COc1cc2c(C(=O)N3CCN(c4cccc(Cl)c4)CC3)cn(C)c(=O)c2cc1OC	6	-3	9	4	0
O=S(=O)(Nc1c(O)ccc2ccccc12)c1cccc2ccccc12	-90*	x	3	-92	x
COc1ccc(S(=O)(=O)Nc2ccc(N3CCOCC3)nc2)cc1	-3	0	4	-1	0
O=C(CSc1ncn[nH]1)Nc1ccccc1Sc1ccccc1	-8	70*	-10	14	0
O=[N+]([O-])c1ccccc1NCCNS(=O)(=O)c1ccc(Cl)cc1	0	31	0	21	0
Fc1ccc(Nc2nc(NCc3ccco3)c3ccccc3n2)cc1	5	x	57*	12	x
NCCOc1ccc(C23CC4CC(CC(C4)C2)C3)cc1	-3	101*	-18	7	0
COc1ccc(Nc2ccccc2N)cc1	-2	92*	8	-6	0
COc1ccc(C(=O)Nc2ccccc2[N+](=O)[O-])cc1S(=O)(=O)N1CCOCC1	76	x	-4	131*	x
O=C(NC1CCN(Cc2ccccc2)CC1)C1CCN(S(=O)(=O)c2ccccc2)CC1	1	x	57*	-10	x
COc1ccc(CCNC(=O)CC(c2ccccc2)c2cc(C)ccc2O)cc1OC (stereo not given)	-4	x	-1	-6	x
COc1ccc(S(=O)(=O)N2CCN(C3CCN(Cc4ccccc4)CC3)CC2)cc1	-2	94*	7	-3	0
Cc1ccc(C)c(N2CC(C(=O)Nc3nccs3)CC2=O)c1 (stereo not given)	-2	x	-6	10	x
O=C(CNC(=S)N(CCCN1CCOCC1)Cc1cccs1)NCc1ccccc1Cl	-71*	x	18	-77	x
CCCCSc1nc2sc3c(c2c(=O)n1-c1ccc(OC)cc1)CCN(C)C3	-4	x	49	-15	x
COc1ccc2c(C)cc(N3CCN(Cc4ccccc4)CC3)nc2c1	1	x	17	-1	x
O=C(NCCc1ccncc1)Nc1ccccc1	-4	-6	-6	-10	0
Cc1nc(N/C(N)=N/S(=O)(=O)c2ccc([N+](=O)[O-])cc2)nc2ccccc12	4	54*	56*	13	0
COc1ccc(NC(=S)NCCN2CCC(C)CC2)cc1Cl	3	69*	12	23	0
CCC1CCCCN1S(=O)(=O)c1ccc(S(=O)(=O)N(Cc2cccs2)C2CC2)cc1 (stereo not given)	14	100*	38	36	-1
O=C(N/N=C/c1cc(Cl)cc(Cl)c1O)c1ccncc1	0	x	u	-1	x
CC1(c2ccccc2)CC(c2ccccc2)=Nc2ccccc2N1 (stereo not given)	14	x	-3	11	x
COc1ccc(O)c(C(=O)c2cc(C(=O)NCCc3ccccc3)c(=O)n(CCc3ccccc3)c2)c1	0	77*	53	6	0
O=c1c2ccccc2ncn1-c1ccc([N+](=O)[O-])cc1[N+](=O)[O-]	3	x	63*	5	x
SMILES	HSF1 inhib	L major viab	T cruzi inh	HSF-1 act	Hsp70 act
CCN1CCN(C(=O)C2CCN(C(=O)c3cc4sccc4n3CC)CC2)CC1	-70*	-8	-33	-76	0
CC1CCCCN1S(=O)(=O)c1ccc(S(=O)(=O)N(Cc2ccccc2)Cc2ccco2)cc1 (stereo not given)	3	69*	71*	-1	0
O=C(/C=C/c1ccccc1)CC(=O)c1ccccc1O	15	22	-10	14	0
Cc1sc(NC(=O)c2ccco2)nc1-c1ccc2c(c1)CC(C)N2C(=O)C1CC1 (stereo not given)	-1	86*	-26	1	0
CC(=O)c1sc2nc(C)cc(C)c2c1N	0	8	1	-17	0
CCCN(CCC)C(=O)NC1CC(=O)N(c2ccc(OC)cc2)C1 (stereo not given)	-2	-3	-14	6	0
C/C(=C\C(=O)c1ccccc1)Nc1ccc(O)cc1	11	17	-16	9	0
O=C(c1ccccc1)c1ccc(OCC(O)CN2CCN(Cc3ccccc3)CC2)cc1 (stereo not given)	-7	96*	48	-11	0
